Reference: ChEMBL document CHEMBL1121685, “Development of new mitomycin C and porfiromycin analogues” (J Med Chem, 1981)

Legend:
Mus musculus [1] = test: Antitumor activity against P-388 murine leukemia cells in CDF1 female mice after intraperitoneal administration at the specified optimal dose of 3.2 mg/kg; assay type: functional
[2] = Therapeutic ratio is expressed as ratio of optimal dose and minimum effective dose; assay type: ADME; details: mouse; read-out: TR
In short: (§1)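 10⁶ P-388 ascites cells implanted ip in CDF₁ female mice. Six mice per dose, 10 saline-injected controls, and a concurrent mitomycin C reference group. %T/C = median survival time of treated/control × 100. MED is the lowest dose giving %T/C > 125. Therapeutic ratio = optimal dose/MED.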

Mus musculus [3] = test: Effect of compound on total white blood cell count in BDG1 male mice, after intraperitoneal administration at a dose of 2.83 mg/kg on day 7; assay type: functional
In short: (§2)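 Single ip dose given on day 0 to BDG1 male mice over a descending dose series. Total white blood cell count is expressed as % change from untreated control on days 3, 5 and 7. Significance is flagged at p ≤ 0.05 and p ≤ 0.01.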

Mus musculus [4] = test: Effect of compound on total white blood cell count in BDG1 male mice, after intraperitoneal administration at a dose of 5.03 mg/kg on day 3; assay type: functional
In short: (§3)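 Single ip dose given on day 0 to BDG₁ male mice. Total white blood cell count measured on days 3, 5 and 7, expressed as % change from control. Highest dose was at the LD₅₀, or at twice the optimal dose where so footnoted. Significance reported at p ≤ 0.05 and p ≤ 0.01. D marks death of one or more mice.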

Mus musculus [5] = test: Effect of compound on total white blood cell count in BDG1 male mice, after intraperitoneal administration at a dose of 5.03 mg/kg on day 5; assay type: functional; in short: as §3
Mus musculus [6] = test: Effect of compound on total white blood cell count in BDG1 male mice, after intraperitoneal administration of a compound of 2.83 mg/kg on day 3; assay type: functional
Mus musculus [7] = test: Effect of compound on total white blood cell count in BDG1 male mice, after intraperitoneal administration at a dose of 3.77 mg/kg on day 3; assay type: functional; in short: as §2
Mus musculus [8] = test: Effect of compound on total white blood cell count in BDG1 male mice, after intraperitoneal administration at a dose of 3.77 mg/kg on day 7; assay type: functional; in short: as §2
Mus musculus [9] = test: Minimum effective dose that show activity against P-388 murine leukemia cells in CDF1 female mice, after intraperitoneal administration (optimal dose is 3.2 mg/kg); assay type: functional; details: P388, ip, read-out: MED; in short: as §1
Mus musculus [10] = test: Effect of compound on total white blood cell count in BDG1 male mice, after intraperitoneal administration at a dose of 2.83 mg/kg on day 5; assay type: functional; in short: as §2
Mus musculus [11] = test: Effect of compound on total white blood cell count in BDG1 male mice, after intraperitoneal administration at a dose of 6.7 mg/kg on day 5; assay type: functional; in short: as §3
Mus musculus [12] = test: Effect of compound on total white blood cell count in BDG1 male mice, after intraperitoneal administration at a dose of 3.77 mg/kg on day 5; assay type: functional; in short: as §2
Mus musculus [13] = test: Effect of compound on total white blood cell count in BDG1 male mice, after intraperitoneal administration at a dose of 6.7 mg/kg on day 3; assay type: functional; in short: as §3
Mus musculus [14] = test: Effect of compound on total white blood cell count in BDG1 male mice, after intraperitoneal administration at a dose of 5.03 mg/kg on day 7; assay type: functional; in short: as §3
Mus musculus [15] = test: Effect of compound on total white blood cell count in BDG1 male mice, after intraperitoneal administration at a dose of 6.7 mg/kg on day 7; assay type: functional; in short: as §3
Mus musculus [16] = test: Effect of compound on total white blood cell count in BDG1 male mice, after intraperitoneal administration at a dose of 7.4 mg/kg on day 7; assay type: functional; in short: as §3
Mus musculus [17] = test: Effect of compound on total white blood cell count in BDG1 male mice, after intraperitoneal administration at a dose of 5.5 mg/kg on day 5; assay type: functional; in short: as §3
Mus musculus [18] = species on record: Mus musculus; test: Degree of leukopenia produced by compound is assessed form Percent change in white cells on days 5; assay type: functional
In short: (§4)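 BDG₁ male mice received a single ip dose on day 0. The dose series topped out at the LD₅₀ level, or at twice the optimal dose for some agents. Total white blood cell count was taken on days 3, 5 and 7 and expressed as % change from untreated controls. Significance was set at p ≤ 0.05 or p ≤ 0.01.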

Mus musculus [19] = test: Effect of compound on total white blood cell count in BDG1 male mice, after intraperitoneal administration at a dose of 7.4 mg/kg on day 5; assay type: functional; in short: as §3
Mus musculus [20] = test: Effect of compound on total white blood cell count in BDG1 male mice, after intraperitoneal administration at a dose of 9.8 mg/kg on day 5; assay type: functional; in short: as §3
Mus musculus [21] = test: Effect of compound on total white blood cell count in BDG1 male mice, after intraperitoneal administration at a dose of 9.8 mg/kg on day 3; assay type: functional; in short: as §3
Mus musculus [22] = test: Effect of compound on total white blood cell count in BDG1 male mice, after intraperitoneal administration at a dose of 9.8 mg/kg on day 7; assay type: functional; in short: as §3
Mus musculus [23] = test: Effect of compound on total white blood cell count in BDG1 male mice, after intraperitoneal administration at a dose of 5.5 mg/kg on day 7; assay type: functional; in short: as §3
Mus musculus [24] = test: Effect of compound on total white blood cell count in BDG1 male mice, after intraperitoneal administration at a dose of 7.4 mg/kg on day 3; assay type: functional; in short: as §3
Mus musculus [25] = test: Effect of compound on total white blood cell count in BDG1 male mice, after intraperitoneal administration at a dose of 5.5 mg/kg on day 3; assay type: functional; in short: as §3
Mus musculus [26] = species on record: Mus musculus; test: Half-wave potential produced by the compound at their optimal dose; assay type: functional; set-up: unit not given here
Mus musculus [27] = test: Effect of compound on total white blood cell count in BDG1 male mice, after intraperitoneal administration at a dose of 1.27 mg/kg on day 5; assay type: functional; in short: as §4
Mus musculus [28] = species on record: Mus musculus; test: Degree of leukopenia produced by compound is assessed form Percent change in white cells on day 3; assay type: functional; in short: as §4
Mus musculus [29] = test: Effect of compound on total white blood cell count in BDG1 male mice, after intraperitoneal administration at a dose of 1.69 mg/kg on day 7; assay type: functional; in short: as §4
Mus musculus [30] = test: Effect of compound on total white blood cell count in BDG1 male mice, after intraperitoneal administration at a dose of 2.25 mg/kg on day 7; assay type: functional; in short: as §2
Mus musculus [31] = test: Effect of compound on total white blood cell count in BDG1 male mice, after intraperitoneal administration at a dose of 1.27 mg/kg on day 3; assay type: functional; in short: as §4
Mus musculus [32] = test: Effect of compound on total white blood cell count in BDG1 male mice, after intraperitoneal administration at a dose of 3 mg/kg on day 5; assay type: functional; in short: as §2
Mus musculus [33] = test: Effect of compound on total white blood cell count in BDG1 male mice, after intraperitoneal administration at a dose of 1.69 mg/kg on day 5; assay type: functional; in short: as §4
Mus musculus [34] = test: Effect of compound on total white blood cell count in BDG1 male mice, after intraperitoneal administration at a dose of 3 mg/kg on day 7; assay type: functional; in short: as §2
Mus musculus [35] = test: Effect of compound on total white blood cell count in BDG1 male mice, after intraperitoneal administration at a dose of 1.69 mg/kg on day 3; assay type: functional; in short: as §4
Mus musculus [36] = test: Effect of compound on total white blood cell count in BDG1 male mice, after intraperitoneal administration at a dose of 3 mg/kg on day 3; assay type: functional; in short: as §2
Mus musculus [37] = test: Effect of compound on total white blood cell count in BDG1 male mice, after intraperitoneal administration at a dose of 1.27 mg/kg on day 7; assay type: functional; in short: as §4
Mus musculus [38] = test: Effect of compound on total white blood cell count in BDG1 male mice, after intraperitoneal administration at a dose of 2.25 mg/kg on day 3; assay type: functional; in short: as §2
Mus musculus [39] = test: Effect of compound on total white blood cell count in BDG1 male mice, after intraperitoneal administration at a dose of 2.25 mg/kg on day 5; assay type: functional; in short: as §2
Mus musculus [40] = test: Antitumor activity against P-388 murine leukemia cells in CDF1 female mice after intraperitoneal administration at the specified optimal dose of 25.6 mg/kg; assay type: functional
Mus musculus [41] = test: Effect of compound on total white blood cell count in BDG1 male mice, after intraperitoneal administration at a dose of 59.0 mg/kg on day 3; assay type: functional; in short: as §3
Mus musculus [42] = test: Effect of compound on total white blood cell count in BDG1 male mice, after intraperitoneal administration at a dose of 44.25 mg/kg on day 5; assay type: functional; in short: as §3
Mus musculus [43] = test: Effect of compound on total white blood cell count in BDG1 male mice, after intraperitoneal administration at a dose of 33.18 mg/kg on day 3; assay type: functional; in short: as §2
Mus musculus [44] = test: Effect of compound on total white blood cell count in BDG1 male mice, after intraperitoneal administration at a dose of 44.25 mg/kg on day 3; assay type: functional; in short: as §3
Mus musculus [45] = test: Minimum effective dose that show activity against P-388 murine leukemia cells in CDF1 female mice, after intraperitoneal administration (optimal dose is 25.6 mg/kg); assay type: functional; details: P388, ip, read-out: MED; in short: as §1
Mus musculus [46] = test: Effect of compound on total white blood cell count in BDG1 male mice, after intraperitoneal administration at a dose of 44.25 mg/kg on day 7; assay type: functional; in short: as §3
Mus musculus [47] = test: Effect of compound on total white blood cell count in BDG1 male mice, after intraperitoneal administration at a dose of 33.18 mg/kg on day 7; assay type: functional; in short: as §2
Mus musculus [48] = test: Effect of compound on total white blood cell count in BDG1 male mice, after intraperitoneal administration at a dose of 59.0 mg/kg on day 7; assay type: functional; in short: as §3
Mus musculus [49] = test: Effect of compound on total white blood cell count in BDG1 male mice, after intraperitoneal administration at a dose of 33.18 mg/kg on day 5; assay type: functional; in short: as §2
Mus musculus [50] = test: Effect of compound on total white blood cell count in BDG1 male mice, after intraperitoneal administration at a dose of 59.0 mg/kg on day 5; assay type: functional; in short: as §3

COC12[C@@H](COC(N)=O)C3=C(C(=O)C(C)=C(N4CC4C)C3=O)N1C[C@@H]1[C@H]2N1C (stereo partly drawn)
T/C (Mus musculus [1]): 163% | selectivity ratio [2]: 8 | Change (Mus musculus [3]): 2% | Change (Mus musculus [4]): -31% | Change (Mus musculus [5]): -44% | Change (Mus musculus [6]): -31% | Change (Mus musculus [7]): -30% | Change (Mus musculus [8]): -11% | minimal effective dose (Mus musculus [9]): 0.4 mg/kg | Change (Mus musculus [10]): -21% | Change (Mus musculus [11]): -49% | Change (Mus musculus [12]): -25% | Change (Mus musculus [13]): -28% | Change (Mus musculus [14]): -4% | Change (Mus musculus [15]): -37%

COC12[C@@H]3N[C@@H]3CN1C1=C(C(=O)C(Nc3cccnc3)=C(C)C1=O)[C@@H]2COC(N)=O (stereo partly drawn)
T/C (Mus musculus [1]): 211% | selectivity ratio [2]: > 16 | Change (Mus musculus [16]): -0.2% | Change (Mus musculus [17]): -24% | Change (Mus musculus [18]): -33% | Change (Mus musculus [19]): -46% | Change (Mus musculus [20]): -42% | Change (Mus musculus [21]): -36% | Change (Mus musculus [22]): 24% | Change (Mus musculus [23]): -14% | minimal effective dose (Mus musculus [9]): < 0.2 mg/kg | Change (Mus musculus [24]): -43% | Change (Mus musculus [25]): -41% | E1/2 (Mus musculus [26]): -0.31

COC12[C@@H]3N[C@@H]3CN1C1=C(C(=O)C(N3CC3C)=C(C)C1=O)[C@@H]2COC(N)=O (stereo partly drawn)
T/C (Mus musculus [1]): 233% | selectivity ratio [2]: 32 | Change (Mus musculus [27]): -5% | Change (Mus musculus [28]): -24% | Change (Mus musculus [29]): 3% | Change (Mus musculus [30]): -6% | Change (Mus musculus [31]): -16% | Change (Mus musculus [32]): -39% | Change (Mus musculus [33]): -5% | minimal effective dose (Mus musculus [9]): 0.1 mg/kg | Change (Mus musculus [34]): -12% | Change (Mus musculus [35]): -24% | Change (Mus musculus [36]): -37% | Change (Mus musculus [37]): 18% | Change (Mus musculus [38]): -36% | Change (Mus musculus [39]): -32% | E1/2 (Mus musculus [26]): -0.32

C#CCNC1=C(C)C(=O)C2=C(C1=O)[C@H](COC(N)=O)C1(OC)[C@H]3[C@@H](CN21)N3C (stereo partly drawn)
selectivity ratio [2]: 16 | T/C (Mus musculus [40]): 300% | Change (Mus musculus [41]): -80% | Change (Mus musculus [42]): -69% | Change (Mus musculus [43]): -64% | Change (Mus musculus [44]): -74% | minimal effective dose (Mus musculus [45]): 1.6 mg/kg | Change (Mus musculus [46]): -67% | Change (Mus musculus [47]): -49% | Change (Mus musculus [48]): -77% | Change (Mus musculus [49]): -66% | Change (Mus musculus [50]): -84%
